Two compounds from ChEMBL document CHEMBL3526048, “In vitro metabolism of rivoglitazone, a novel peroxisome proliferator-activated receptor γ agonist, in rat, monkey, and human liver microsomes and freshly isolated hepatocytes” (Drug Metab Dispos, 2011) can be followed below.

Data set [1] addresses T1, Cytochrome P450 2C9 (Homo sapiens, UniProt P11712). Nature of the data set: Activity of human CYP2C9 expressed in microsomes isolated from baculovirus infected insect cell assessed as enzyme-mediated 2-mercapto-3-(4-((6-methoxy-1-methyl-1H-benzo[d]imidazol-2-yl)methoxy)phenyl)propanoic acid formation at 20 uM after 2 hrs by radio-HPLC/LC-MS/MS analysis in presence of NADPH-generating system. It counts as ADME. The gist of the method: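 Baculovirus-insect-cell microsomes expressing the human CYP (1 mg/ml protein) were incubated with [14C]rivoglitazone (20 μM) in 50 mM potassium phosphate (pH 7.4) or 100 mM Tris-HCl (pH 7.5) with an NADPH-generating system (2 mM NADP+, 20 mM glucose 6-phosphate, 2 units/ml G6PDH, 10 mM MgCl2) for 2 h at 37°C. Insect-cell control supersomes served as the control. Reactions were stopped with acetonitrile, and the concentrated supernatants were analysed by radio-HPLC, LC-MS and LC-MS/MS.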

Data set [2] addresses T1, Cytochrome P450 2C9. Briefly: Activity of human CYP2C9 expressed in microsomes isolated from baculovirus infected insect cell assessed as enzyme-mediated 3-(4-((6-methoxy-1-methyl-1H-benzo[d]imidazol-2-yl)methoxy)phenyl)-2-(methylsulfonyl)propanamide formation at 20 uM after 2 hrs by radio-HPLC/LC-MS/MS analysis in presence of NADPH-generating system/SAM. In kind it is ADME.

Data set [3] can be described thus: Drug metabolism in rat hepatocytes assessed as formation of 2-hydroxy-3-(4-((6-methoxy-1-methyl-1H-benzo[d]imidazol-2-yl)methoxy)phenyl)propanamide at 30 uM after 3 hrs by radio-HPLC/LC-MS/MS analysis in presence of NADPH-generating system and NADPH-generating system/SAM. In kind it is ADME, cell-based, Hepatocyte.
In another data set the target is T2, Cytochrome P450 2C8 (Homo sapiens, UniProt P10632).
T2 sequence (P10632 whole entry): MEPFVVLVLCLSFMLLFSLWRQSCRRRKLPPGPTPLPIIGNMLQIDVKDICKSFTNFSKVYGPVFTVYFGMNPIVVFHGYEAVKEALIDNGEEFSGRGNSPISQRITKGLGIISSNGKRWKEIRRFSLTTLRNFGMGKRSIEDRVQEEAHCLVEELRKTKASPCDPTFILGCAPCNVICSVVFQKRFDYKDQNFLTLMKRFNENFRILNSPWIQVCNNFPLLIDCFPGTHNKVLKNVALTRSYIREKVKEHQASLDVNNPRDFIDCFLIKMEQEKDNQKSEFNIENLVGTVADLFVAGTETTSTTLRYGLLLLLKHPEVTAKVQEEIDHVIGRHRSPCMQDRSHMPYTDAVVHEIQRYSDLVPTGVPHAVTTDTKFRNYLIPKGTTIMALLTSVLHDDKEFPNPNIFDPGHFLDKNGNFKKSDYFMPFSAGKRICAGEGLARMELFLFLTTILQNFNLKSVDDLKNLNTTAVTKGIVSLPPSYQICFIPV
Nature of the data set: Activity of human CYP2C8 expressed in microsomes isolated from baculovirus infected insect cell assessed as enzyme-mediated 5-hydroxy-5-(4-((6-methoxy-1-methyl-1H-benzo[d]imidazol-2-yl)methoxy)benzyl)thiazolidine-2,4-dione formation at 20 uM after 2 hrs by radio-HPLC/LC-MS/MS analysis in presence of NADPH-generating system and NADPH-generating system/SAM. In kind it is ADME. The gist of the method: (§1)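 Baculovirus/insect-cell microsomes expressing single human CYPs, 1 mg/ml protein, with 50 mM potassium phosphate (pH 7.4) or 100 mM Tris-HCl (pH 7.5). NADPH-generating system: 2 mM NADP⁺, 20 mM glucose 6-phosphate, 2 units/ml G6PDH, 10 mM MgCl₂. [¹⁴C]rivoglitazone at 20 μM, 2 h at 37°C with shaking. Control used insect-cell control supersomes. Stopped with acetonitrile; supernatant concentrated under nitrogen; metabolites analysed by radio-HPLC, LC-MS and LC-MS/MS.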

In another data set the target is T3, Cytochrome P450 1A2 (Homo sapiens, UniProt P05177).
T3 sequence (P05177 whole entry): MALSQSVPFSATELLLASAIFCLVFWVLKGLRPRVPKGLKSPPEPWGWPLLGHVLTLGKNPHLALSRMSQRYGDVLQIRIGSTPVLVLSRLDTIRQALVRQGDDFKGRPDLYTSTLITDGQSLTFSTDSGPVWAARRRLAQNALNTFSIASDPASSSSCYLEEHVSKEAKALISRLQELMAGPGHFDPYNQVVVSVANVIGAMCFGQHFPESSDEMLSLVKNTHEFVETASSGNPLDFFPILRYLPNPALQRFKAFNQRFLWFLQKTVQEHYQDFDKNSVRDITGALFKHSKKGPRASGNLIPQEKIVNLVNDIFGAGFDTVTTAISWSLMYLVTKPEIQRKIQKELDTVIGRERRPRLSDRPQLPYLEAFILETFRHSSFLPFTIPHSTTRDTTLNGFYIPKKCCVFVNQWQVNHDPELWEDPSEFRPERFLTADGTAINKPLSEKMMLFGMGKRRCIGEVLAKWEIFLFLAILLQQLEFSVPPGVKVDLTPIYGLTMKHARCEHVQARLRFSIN
Nature of the data set: Activity of human CYP1A2 expressed in microsomes isolated from baculovirus infected insect cell assessed as enzyme-mediated 2-mercapto-3-(4-((6-methoxy-1-methyl-1H-benzo[d]imidazol-2-yl)methoxy)phenyl)propanoic acid formation at 20 uM after 2 hrs by radio-HPLC/LC-MS/MS analysis in presence of NADPH-generating system. It counts as ADME. The gist of the method:
as §1

In data set [4] the target is T4, UDP-glucuronosyltransferase 1A3 (Homo sapiens, UniProt P35503).
T4 sequence (P35503 whole entry): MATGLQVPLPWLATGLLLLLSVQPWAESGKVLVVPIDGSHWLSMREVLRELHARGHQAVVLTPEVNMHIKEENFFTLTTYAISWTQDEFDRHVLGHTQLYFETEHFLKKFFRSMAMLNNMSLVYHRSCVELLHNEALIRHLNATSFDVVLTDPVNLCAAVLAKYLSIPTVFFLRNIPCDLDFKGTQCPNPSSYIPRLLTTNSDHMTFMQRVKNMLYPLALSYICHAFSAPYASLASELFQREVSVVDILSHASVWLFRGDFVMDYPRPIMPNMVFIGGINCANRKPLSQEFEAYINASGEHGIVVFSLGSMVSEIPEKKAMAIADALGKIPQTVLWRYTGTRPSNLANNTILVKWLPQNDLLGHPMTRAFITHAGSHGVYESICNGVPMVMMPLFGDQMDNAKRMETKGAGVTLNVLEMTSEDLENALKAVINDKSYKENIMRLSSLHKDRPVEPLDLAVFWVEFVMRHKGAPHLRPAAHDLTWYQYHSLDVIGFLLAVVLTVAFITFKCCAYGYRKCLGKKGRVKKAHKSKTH
Nature of the data set: Activity of human UGT1A3 expressed in microsomes isolated from baculovirus infected insect cell assessed as enzyme-mediated compound formation treated with [14C]-rivoglitazone at 20 uM after 4 hrs by radio-HPLC/LC-MS/MS analysis in presence of UDPGA, UDPGA/SAM.

T1 sequence (P11712 whole entry): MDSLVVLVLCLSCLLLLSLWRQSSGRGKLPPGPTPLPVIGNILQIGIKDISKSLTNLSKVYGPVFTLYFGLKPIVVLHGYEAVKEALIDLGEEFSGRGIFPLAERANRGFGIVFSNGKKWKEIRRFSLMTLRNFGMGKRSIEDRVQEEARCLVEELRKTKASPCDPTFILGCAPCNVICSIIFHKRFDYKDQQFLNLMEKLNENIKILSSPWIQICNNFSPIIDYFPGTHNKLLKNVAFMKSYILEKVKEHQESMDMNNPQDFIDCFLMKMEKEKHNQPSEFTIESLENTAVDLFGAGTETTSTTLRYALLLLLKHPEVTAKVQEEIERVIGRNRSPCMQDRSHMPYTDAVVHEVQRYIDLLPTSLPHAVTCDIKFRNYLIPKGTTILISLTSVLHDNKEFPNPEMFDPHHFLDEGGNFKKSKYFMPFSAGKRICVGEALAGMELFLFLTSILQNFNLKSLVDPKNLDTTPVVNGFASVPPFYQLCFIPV

As for `COc1ccc2nc(COc3ccc(C[14CH]4SC(=O)NC4=O)cc3)n(C)c2c1.Cl` (racemic), the Drug metabolism result is recorded as “metabolite_detected” at Cytochrome P450 2C9 [1]; “metabolite_not_detected” at Cytochrome P450 2C9 [2]; “metabolite_not_detected” in data set [3]; “metabolite_detected” at Cytochrome P450 2C8; “metabolite_detected” at Cytochrome P450 1A2.

On to `COc1ccc2nc(COc3ccc(CC(S)C(=O)O)cc3)n(C)c2c1` (stereo unspecified), for which the Drug metabolism entry in data set [4] was “metabolite_detected”.
